Assays:
[1] = biological target: T1, Catechol O-methyltransferase (Rattus norvegicus) (UniProt P22734); experiment: Compound was evaluated for its ability to inactivate Catechol O-methyltransferase after dialysis
T1 sequence (whole entry): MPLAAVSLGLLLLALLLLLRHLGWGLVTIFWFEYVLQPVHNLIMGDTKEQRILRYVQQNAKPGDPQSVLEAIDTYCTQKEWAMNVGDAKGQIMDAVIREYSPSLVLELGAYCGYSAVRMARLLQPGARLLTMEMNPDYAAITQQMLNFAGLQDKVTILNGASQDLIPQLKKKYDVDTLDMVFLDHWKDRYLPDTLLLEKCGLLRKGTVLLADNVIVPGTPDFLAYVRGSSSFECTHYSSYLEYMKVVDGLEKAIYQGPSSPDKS
In short: (§1)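 Purified rat liver COMT preincubated 60 min at 37 °C with inhibitor (0.5 mM), MgCl2 1.20 mM, phosphate buffer pH 7.60. Residual activity relative to unpreincubated controls (dialyzed 24 h for post-dialysis line); duplicate means.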

[2] = biological target: T1, Catechol O-methyltransferase (Rattus norvegicus); experiment: Compound was evaluated for its ability to inactivate Catechol O-methyltransferase before dialysis; in short: as §1
[3] = biological target: T1, Catechol O-methyltransferase (Rattus norvegicus); experiment: (§2) Kinetic constants for the inactivation of Catechol O-methyltransferase by the compound
[4] = biological target: T1, Catechol O-methyltransferase (Rattus norvegicus); experiment: Evaluated for its ability to inactivate Catechol O-methyltransferase under anaerobic conditions, after 60 min at 37 degree. C; parameters: concentration or dose not given beside the values
In short: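 Anaerobic variant: preincubation (inhibitor 0.5 mM, MgCl2 1.20 mM, phosphate pH 7.60, purified rat liver COMT, 60 min, 37 °C) in sealed ampules under nitrogen, inhibitor stocks in deoxygenated water, samples withdrawn by syringe and assayed in ampules under nitrogen.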

[5] = biological target: T2, Catechol O-methyltransferase (Rattus norvegicus, UniProt P22734); experiment: as §2
T2 sequence (P22734 whole entry): T1 sequence (whole entry)

[6] = biological target: T1, Catechol O-methyltransferase (Rattus norvegicus); experiment: Evaluated for its ability to inactivate Catechol O-methyltransferase under aerobic conditions, after 60 min at 37 degree. C; parameters: concentration or dose not given beside the values
In short: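 Aerobic preincubation of purified rat liver COMT with inhibitor (0.5 mM), MgCl2 1.20 mM, phosphate buffer pH 7.60 for 60 min at 37 °C. Residual activity versus controls assayed directly after inhibitor addition; duplicate means.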

[7] = biological target: T1, Catechol O-methyltransferase (Rattus norvegicus); experiment: Kinetic constants for the inactivation of cCatechol O-methyltransferase by the compound

| SMILES | residual activity [1] | residual activity [2] | K2 [3] | residual activity [4] | Ki [5] | residual activity [6] | K2 [7] |
| --- | --- | --- | --- | --- | --- | --- | --- |
| NCCc1c[nH]c2cc(O)c(O)cc12 | 232 c.p.m. | 242 c.p.m. | 0.086 min⁻¹ | 89% | 0.328 mM | 0% |  |
| Oc1cc2cc[nH]c2cc1O | 228 c.p.m. | 282 c.p.m. | 0.55 min⁻¹ | 96% | 3.46 mM | 0% |  |
| Cc1c(O)c(O)c(C)c2[nH]ccc12 | 212 c.p.m. | 322 c.p.m. | 1.12 min⁻¹ | 96% | 7.26 mM | 4.5% |  |

Further lines, results first:

| residual activity [1] | residual activity [2] | K2 [3] | residual activity [4] | Ki [5] | residual activity [6] | K2 [7] | SMILES |
| --- | --- | --- | --- | --- | --- | --- | --- |
| 262 c.p.m. | 277 c.p.m. | 0.16 min⁻¹ | 84% | 1.14 mM | 0% |  | Cc1c(O)c(O)cc2cc[nH]c12 |
| 351 c.p.m. | 396 c.p.m. |  | 81% | 15.2 mM | 0% | 0.47 min⁻¹ | Cc1c(O)c(O)cc2[nH]ccc12 |
